Measured values: ChEMBL document CHEMBL4513216, “Probing the Open Global Health Chemical Diversity Library for Multistage-Active Starting Points for Next-Generation Antimalarials” (ACS Infect Dis, 2020)

Assay: Toxicity liver stage against HepG2, at 10uM
Assay type: cell-based
Design: test concentration 10 uM, cell line HepG2-A16-CD81EGFP
Conditions: human, HepG2-A16-CD81EGFP cells; read-out: INHIBITION
Method in brief: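 Uninfected HepG2-A16-CD81EGFP cells, 3 × 10^3 per well, 1536-well, plated on prespotted compound at 10 μM final, parasite-free screening media added to match infected plates; puromycin 10 μM positive, DMSO 0.5% negative; run in parallel with 48 h PbLuc assay at 37 °C, 5% CO2; viability by CellTiter-Glo luminescence, normalized to controls.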

In order of rising cytotoxicity at 10 µM:
1. CCO[C@@H]1CN(Cc2scnc2C)[C@@H]2CCCO[C@@H]21  -151%
2. Cc1nnc2n1CCN(C(=O)c1cn(-c3ccc(F)cc3)nn1)C2  -149%
3. CCn1ccnc1CNC1CC(=O)N(CCc2cccc(Cl)c2)C1 (configuration not stated)  -127%
4. Cc1cnc(C2(C)CCN(Cc3cscn3)CC2)s1  -22.5%
5. CCn1c(C2CCCNC2)nn(CCn2cncn2)c1=O (configuration not stated)  -18.1%
6. Cc1ccc2c(c1)c(CNC(=O)C1CCN(C(C)C)CC1)nn2C  -14.8%
7. NS(=O)(=O)CCN1CCN(c2cc(F)ccc2F)CC1  -14.4%
8. CCN(CC)C(=O)c1ccc(-c2ccsc2)nc1C  -13.4%
9. CCC(CC)CS(=O)(=O)NC(=O)C1CCCC1  -13.3%
10. Fc1cccc(CN2CCC(c3noc(-c4ccccn4)n3)CC2)c1F  -12.8%
11. CCOc1cccc2c1OCC(C(=O)NS(=O)(=O)c1c(C)noc1C)=C2  -12.1%
12. COc1ccccc1C(C)CC(=O)N1CCCS1(=O)=O (configuration not stated)  -11.6%
13. Cc1cc(C)n(CC2CCCN2C(=O)c2cn[nH]c2C)n1 (configuration not stated)  -11.6%
14. Cc1nn(C)c(C)c1-c1cnc(C2CCCN(S(C)(=O)=O)C2)cn1 (configuration not stated)  -11.3%
15. Cc1cccnc1NC(=O)N(CCO)Cc1ccsc1  -11.3%
16. COC[C@H]1CCC[C@H]1Nc1ncnc2c1CCNCC2  -11.2%
17. CS(=O)(=O)N1C[C@H]2CC[C@@H](C1)N(CCC(=O)NCc1ccccc1F)C2  -11%
18. Cc1nnc2n1CCN(CC(=O)NC(C)c1cc3ccccc3o1)C2 (configuration not stated)  -9.79%
19. CC(C)CCNC(=O)c1ccc(-c2ccco2)[nH]c1=O  -9.62%
20. CN1CCCN(C[C@@H]2CN(C(=O)CC3CCC3)C[C@@H]2CO)CC1  -9.11%
21. Cc1noc2ncc(C(=O)NCC3CCCOC3)cc12 (configuration not stated)  -8.42%
22. CC(C)Oc1ccc(C(=O)Nc2nncs2)cn1  -7.94%
23. C1CC(c2nnc(CN3CCCC3c3noc(C4CC4)n3)o2)C1 (configuration not stated)  -7.77%
24. O=C(NCc1csc(Br)c1)N1CCOCC1  -7.45%
25. CC(C)N1CCCC(N2CCOC3(CCCC3)C2)C1=O (configuration not stated)  -7.33%
26. CC(C)=CCN1CCN(C(=O)c2cc(C)n[nH]2)[C@H]2CS(=O)(=O)C[C@H]21  -6.9%
27. OC(CN1CCN(Cc2nnc(C3CC3)o2)CC1)c1ccccc1 (configuration not stated)  -6.82%
28. CC(=O)N(Cc1ncc(C(C)C)o1)C1CCN(CCC#N)C1 (configuration not stated)  -6.39%
29. c1ccc(CN2CCC3(CC2)CN(c2ccccn2)CCO3)nc1  -6.38%
30. C=C(C)CN1CCC(NC(=O)c2scnc2C)CC1  -6.35%
31. CCOc1ccc(Cl)c(C(=O)N2CCN(C(=O)OC)CC2)n1  -6.33%
32. COc1ccc(-c2cc(CC3(NCc4ccc(C)o4)COC3)no2)cc1  -5.88%
33. COc1c(CNCc2cccc(CS(C)(=O)=O)c2)c(C)nn1C  -5.6%
34. CC(=O)N(Cc1noc(C2CC2)n1)C1CCN(Cc2ccccc2)C1 (configuration not stated)  -5.59%
35. Cc1c[nH]c(CN2CCN(C)C3(CCC(=O)N(CC4CC4)CC3)C2)n1 (configuration not stated)  -5.54%
36. COC(=O)c1cc(C(=O)N2CCCCCC2)n(-c2ccccc2)n1  -5.33%
37. CC(NCc1ccc(OCC(N)=O)cc1)c1ccc(Cl)c(Cl)c1 (configuration not stated)  -5.25%
38. Cc1cc(C)n(CC2CCCN2CC(=O)NC2CCOCC2)n1 (configuration not stated)  -5.23%
39. CC(C)N(C(=O)CCc1cccc(F)c1)C1CCOCC1  -5.21%
40. CCN(C(C)=O)c1nc(CN2CCCC2Cn2cncn2)cs1 (configuration not stated)  -5.15%
41. O=C(NC(CC(F)(F)F)c1ccc(Cl)cc1)c1nc(=O)[nH][nH]1 (configuration not stated)  -5.11%
42. O=C(c1cccc(C2CCNC2)c1)N1CCC(c2ncc[nH]2)CC1 (configuration not stated)  -5.03%
43. CC(C)c1cnc(CN(C)C2CCN(CCn3cc(C#N)cn3)C2)o1 (configuration not stated)  -4.98%
44. CNC(=O)c1cc2c(nc1NCC(C)C)CCN(S(=O)(=O)C1CC1)CC2  -4.88%
45. CCC(=O)N1CCC2(CCN(Cc3cccc(F)c3)CC2)CC1  -4.82%
46. O=C(NCCS(=O)(=O)N1CCN(c2ncccn2)CC1)C1CC1  -4.15%
47. CC(C)C(=O)Nc1cc(C(C)(C)C)nn1-c1ccccn1  -4.1%
48. CC(=O)N1C[C@H]2CC[C@@H](C1)N(S(=O)(=O)c1ccccc1Cl)C2  -4%
49. Fc1cccc(-n2ccc(CN3CCCCC3Cn3cncn3)n2)c1 (configuration not stated)  -3.81%
50. CC(C)Oc1ccc(CN2CCN3CCN(C)CC3C2)cc1CO (configuration not stated)  -3.42%
51. CN(Cc1cccc(OC(F)(F)F)c1)Cc1cnn(C)c1  -3.41%
52. Cc1noc(C2CCN(C(=O)CCc3ccccn3)CC2)n1  -3.25%
53. CS(=O)(=O)CCCC(=O)N1CCN(CC2CC2)c2ccccc21  -3.2%
54. CNCCCNC1CCN(c2ccc(-n3ccnc3)cc2)CC1  -3.03%
55. O=C(NC1CCN(C2CC2)CC1)c1cn(-c2ccc(Cl)cc2)nn1  -2.87%
56. Cc1cc(O)cc(C2CCCN2C(=O)c2ccn(C)n2)n1 (configuration not stated)  -2.82%
57. Cc1cc(C(=O)N2CCCN(Cc3nccn3C(C)C)CC2)no1  -2.72%
58. CC(=O)N(C)Cc1cccc(NC(=O)N(C)CCc2cccs2)c1  -2.67%
59. CCN(CCc1nc2cc(C)ccc2[nH]1)C(=O)[C@@H](N)COC  -2.64%
60. CN(Cc1ncnn1C)c1ccnc(Cc2ccccc2)n1  -1.92%
61. CC(C1CCN(Cc2ccc(N(C)C)nc2)CC1)N(C)C (configuration not stated)  -1.75%
62. Cc1cc2nc(C(C)C)cc(N[C@H](C(N)=O)C(C)C)n2n1  -1.66%
63. CNS(=O)(=O)CCCn1nnc(-c2ccc(F)c(C)c2)n1  -1.52%
64. CN1CCC2(COCc3cnc(-c4ccccc4)nc32)C1 (configuration not stated)  -1.5%
65. Cc1cc(N2CCCC(O)(CN(C)C(=O)CCN)C2)c2cnccc2n1 (configuration not stated)  -1.49%
66. Cc1ccc(C(C(=O)NCCc2nc(C)cc(C)n2)N(C)C)cc1 (configuration not stated)  -1.3%
67. Cc1nn(C)c(C)c1NC(=O)CN1CCCC1c1noc(C(C)C)n1 (configuration not stated)  -1.08%
68. CC(C)CNC(=O)N1C[C@@H]2C[C@H](C(=O)NCc3ccccc3)[C@H](C1)O2  -0.924%
69. CCN(CC)CCCC(C)NC(=O)c1cccnc1-n1cccn1 (configuration not stated)  -0.595%
70. CN(C)C(=O)c1ccc(-c2cccc3c2CCNC3)o1  -0.537%
71. Cc1ccc2c(c1)c(CNC(=O)C1CC(=O)N(C3CC3)C1)nn2C (configuration not stated)  -0.502%
72. COc1ccc2c(ccn2CC(=O)N2CCCC2Cn2cccn2)c1 (configuration not stated)  -0.429%
73. Cn1cc(C2=NOC(C(=O)NC3(c4ccccc4)CCCC3)C2)cn1 (configuration not stated)  -0.34%
74. Cc1cn[nH]c1C1COCCN1C(=O)c1ccc2c(c1)CCCC2 (configuration not stated)  -0.21%
75. CCc1ccc(S(=O)(=O)Nc2ccncc2)s1  0.453%
76. CC(C#N)CN(C)C(=O)CCNC(=O)C(C)(C)C (configuration not stated)  0.843%
77. COc1ccc(NC(=O)N2CCN(c3ncccn3)CC2)cn1  1%
78. CN(Cc1cnn(C)c1)C(=O)Cn1c(CS(C)(=O)=O)nc2ccccc21  1.05%
79. NC(=O)c1ccc(-c2nc3c(c(=O)[nH]2)CCNC3)cc1  1.37%
80. CSCCC(=O)N1CCC(c2nccn2Cc2cscn2)CC1  1.41%
81. OCCN1CCN(Cc2cn(-c3ccccc3)nn2)CC1  1.42%
82. COCC1CN(C(=O)Cc2ccccn2)Cc2ncn(C)c21 (configuration not stated)  1.73%
83. CC1(CNC(=O)NCc2ccsc2)CCCS1 (configuration not stated)  1.82%
84. CSCCC1CC(=O)Nc2cc(O)c(C)cc21 (configuration not stated)  1.97%
85. Cc1nc(C)n(CC2CCCN2CC(=O)Nc2cccnc2)n1 (configuration not stated)  2.04%
86. Cc1nc(CN2CC(Cc3ccccc3)CC2=O)no1 (configuration not stated)  2.42%
87. CCOc1ccc(C(=O)N2Cc3cnc(CC)nc3C2)o1  3.34%
88. Cc1nc(C(C)C)sc1C(=O)N1CCN(C2CN3CCC2CC3)CC1 (configuration not stated)  3.79%
89. O=C(CCc1cccnc1)N1CCC2(CCN(CC3CCCC3)C2)C1 (configuration not stated)  3.82%
90. O=C(NCc1ccccc1Cn1ccnc1)N1CCSCC1  3.9%
91. Cc1nn(C)c(C)c1CN(C)c1nc(C2CC2)nc2c(C)nn(C)c12  3.98%
92. O=C1CSC(c2ccc3c(c2)OCO3)c2cn[nH]c2N1 (configuration not stated)  4.29%
93. O=S(=O)(Cc1ccc(F)cc1)N1CCN(CC(O)C2CC2)CC1 (configuration not stated)  4.77%
94. COCCCNC(=O)c1nnsc1-c1ccccc1  5.09%
95. O=C(c1cnn(-c2ccccc2)c1)N1CCN(c2cnccn2)CC1  5.37%
96. CC(C)(C)c1noc(-c2ccnc(-n3cnc(C(=O)O)c3)c2)n1  5.41%
97. CC(C)OCCNC1(c2ccc(Cl)cc2)CCOCC1  5.5%
98. CN(C)S(=O)(=O)Nc1ccc(-n2nccc2C(F)(F)F)cc1  5.65%
99. CC(C)N1CCC(NC(=O)NCc2ccccc2)CC1  5.89%
100. O=C(C1CN(CC2CC2)CC12CCOCC2)N1CCOCC1 (configuration not stated)  6.07%
101. O=C1CC(NS(=O)(=O)c2ccc(F)c(Cl)c2)CN1 (configuration not stated)  6.32%
102. CCc1ccc(CN(C(=O)CCn2cc(S(N)(=O)=O)cn2)C2CC2)cc1  6.37%
103. O=c1c2cc3c(cc2nnn1Cc1cccc(F)c1)OCCO3  6.39%
104. FC1(F)CCNCC12CCN(c1ncccn1)C2 (configuration not stated)  6.65%
105. C/C=C(\C)CN1C[C@H](NC(=O)c2cnc(O)cn2)C[C@H]1C(=O)NCC  7.31%
106. CC(CNC(=O)c1cccc(-n2cccn2)n1)Cn1ccnc1 (configuration not stated)  7.73%
107. CCCn1nccc1C(=O)Nc1ncc(C)s1  8.05%
108. CCC1COCCN1C(=O)CNC(=O)c1ccc2c(c1)CCC2 (configuration not stated)  8.08%
109. CC(=O)N1CCCC1c1cccc(C)c1C (configuration not stated)  10.8%
110. CN(CC1(CO)CCC1)C(=O)c1cc(COc2ccccc2F)[nH]n1  12.1%
111. C=C(C)Cn1cc(C(N)=O)nc1C1CC1  14.5%
112. CCCc1nc(N(C)Cc2ccco2)c2c(n1)c(C)nn2CC  16.9%
